These results are taken from the array DNA melting data of Ke et al. (doi:10.1101/2024.01.08.574731).

The nature of series [1]: melting temperature; fluorescence melt of hairpins on a sequencing array, two-state fit, raised by 9.35 °C to match UV melts. The note with it: sodium 0.088 M. The essentials: (§1)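 Two-state fits, bootstrapped, provided melting temperature and folding enthalpy from Cy3 fluorescence normalised to pre-quench Cy3 and to control constructs. Library hairpins with annealed Cy3 and quencher oligos were imaged on a sequenced MiSeq flow cell in 50 mM Na-HEPES pH 8.0, 25 mM NaCl, at 2.5 °C intervals up to 60 °C. Four replicates were combined with inverse-variance weighting. A 9.35 °C upward shift was applied to fitted temperatures to match UV melts.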

Series [2] is described as follows: folding enthalpy; higher = less favourable; fluorescence melt of hairpins on a sequencing array, two-state fit. To be noted: sodium 0.088 M. The essentials: as §1

Consider GTGAAAGGAAACTTTCAC (((((((....))))))), for which the Tm in series [1] was 54.1 °C. Also, the folding enthalpy in series [2] is -50.6 kcal/mol.
For GGACCACCGAAAGGTTCC (((..(((....)))))), in that order: 29.6 °C and -11.2 kcal/mol.
Taken in the same sequence, the figures for GCGCCCGGAAACGGACGC (((.(((....))).))) were 66.1 °C and -47 kcal/mol.
For GTCCCCCGAAAGGGAGAC (((.(((....))).))), in that order: 56.6 °C and -30.1 kcal/mol.
With GATAGCCGAAAGGCGATC (((.(((....))).))), the Tm in series [1] turned out to be 58.8 °C. Moreover, the folding enthalpy in series [2] is -17.9 kcal/mol.
Taken in the same sequence, the figures for GCACCGGGAAACCAGCGC ((.(.((....)).).)) were 37.4 °C and -20.7 kcal/mol.
Taken in the same sequence, the figures for GACTCGCGAAAGCGTGTC (((.(((....))).))) were 63.3 °C and -27.1 kcal/mol.
For GCCCCGCGAAAGCGCAGC ((..(((....)))..)), in that order: 40.3 °C and -7.42 kcal/mol.
On to GATCCTAGGGAGGATC ((((((....)))))), for which the Tm in series [1] amounted to 51.8 °C. For the same sequence, the folding enthalpy in series [2] is -29.6 kcal/mol.
For GTCGGAGAAATCCGAC ((((((....)))))), in that order: 61.7 °C and -35.7 kcal/mol.
Taken in the same sequence, the figures for GAAGCCGAAAGGCGGTTC ((((((....)))..))) were 47.1 °C and -9.79 kcal/mol.
Regarding GCTCCGCGAAAGCGTGGC ((..(((....)))..)), the Tm in series [1] is 50.1 °C. Also, the folding enthalpy in series [2] is -15.7 kcal/mol.
For GGTTCCGAAAGGACTACC ((((((....)))..))), in that order: 36.1 °C and -15.3 kcal/mol.
For CGTGAGAAATCACG (((((....))))), in that order: 50.8 °C and -25.8 kcal/mol.
For GCCTTGCGAAAGCAAAGC ((.((((....)))).)), in that order: 55.9 °C and -14.9 kcal/mol.
As for GATCGGATCACCGATC ((((((....)))))), in series [1], the Tm is 57.5 °C. The folding enthalpy in series [2] is -34 kcal/mol.
Taken in the same sequence, the figures for GCGTACCACGC ((((...)))) were 55.9 °C and -24.7 kcal/mol.
With GAGACAGGAAACTGTTTC ((.((((....)))).)), the Tm in series [1] was 37.9 °C. In series [2], the folding enthalpy was -29.1 kcal/mol.
For GATGCTGGAAACAACATC ((((.((....)).)))), in that order: 36.2 °C and -31.4 kcal/mol.
Taken in the same sequence, the figures for CGAAGGAAACTTCG (((((....))))) were 48.6 °C and -21.5 kcal/mol.
GTCTACGAAAGTAACGAC ((((((....)))..))): the Tm in series [1] came out at 31.3 °C. For the same sequence, the folding enthalpy in series [2] is -16.4 kcal/mol.
Taken in the same sequence, the figures for GATCAGCGCGCTGATC ((((((....)))))) were 67.4 °C and -43 kcal/mol.
For the sequence GAGGACGAAAGTCGTCTC ((((((....)))..))), the Tm in series [1] was 52.2 °C. The folding enthalpy in series [2] was -28.6 kcal/mol.
For GACTGCGAAAGCAGGTC ((((((....))).))), in that order: 58.1 °C and -13.1 kcal/mol.
For GTGGTTGGAAACAGCTAC ((.(.((....)).).)), in that order: 33.1 °C and -23.3 kcal/mol.
Turning to GACGTACGAAAGTAGTC (((.(((....)))))), the Tm in series [1] worked out at 52.8 °C. Also, in series [2], the folding enthalpy is -34 kcal/mol.
In the case of GTACAAACGAAAGTTTAC (((..(((....)))))), in series [1], the Tm was determined as 22.1 °C. Moreover, in series [2], the folding enthalpy is -8.86 kcal/mol.
In the case of GCTTTGAAAAAAGC (((((....))))), in series [1], the Tm came out at 47.4 °C. Besides, the folding enthalpy in series [2] is -21.3 kcal/mol.
As for GGCGAAGAAATTCGCC ((((((....)))))), the Tm in series [1] is 63.1 °C. Besides, the folding enthalpy in series [2] was -36.2 kcal/mol.
For GGCCCCGAAAGGGAGGCC ((((((....)))..))), in that order: 64.5 °C and -26.9 kcal/mol.
Taken in the same sequence, the figures for GCAATCGAAAGATTGC ((((((....)))))) were 64 °C and -42.2 kcal/mol.
For GATCATCGCGATGATC ((((((....)))))), the Tm in series [1] worked out at 59.7 °C. The folding enthalpy in series [2] was -48.5 kcal/mol.
For GAAGCAGGAAACTGTTTC (((.(((....))).))), in that order: 38.8 °C and -26.7 kcal/mol.
Taken in the same sequence, the figures for GCAGAGACGAAAGTCTGC (((..(((....)))))) were 51.7 °C and -19.6 kcal/mol.
Regarding GTTTTCGAAAGAAAAC ((((((....)))))), the Tm in series [1] turned out to be 57.4 °C. Also, the folding enthalpy in series [2] was -29.2 kcal/mol.
Taken in the same sequence, the figures for GAGACCGAAAGGTGCCTC ((((((....)))..))) were 31.1 °C and -12.7 kcal/mol.
For GTGGTGGGAAACTGCCAC ((((..(....)..)))), in that order: 49.1 °C and -29.2 kcal/mol.
